PRMT1 FP inh: blocks human protein arginine methyltransferase 1; inhibition, % at 2.79 µM; recombinant PRMT1, activity-based probe fluorescence polarization; 370,000 tested, 1.3% active; Q99873;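 active = inhibition above about 21% made by adding two undisclosed values, limit read from the data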
Target sequence (Q99873 whole entry, looked up): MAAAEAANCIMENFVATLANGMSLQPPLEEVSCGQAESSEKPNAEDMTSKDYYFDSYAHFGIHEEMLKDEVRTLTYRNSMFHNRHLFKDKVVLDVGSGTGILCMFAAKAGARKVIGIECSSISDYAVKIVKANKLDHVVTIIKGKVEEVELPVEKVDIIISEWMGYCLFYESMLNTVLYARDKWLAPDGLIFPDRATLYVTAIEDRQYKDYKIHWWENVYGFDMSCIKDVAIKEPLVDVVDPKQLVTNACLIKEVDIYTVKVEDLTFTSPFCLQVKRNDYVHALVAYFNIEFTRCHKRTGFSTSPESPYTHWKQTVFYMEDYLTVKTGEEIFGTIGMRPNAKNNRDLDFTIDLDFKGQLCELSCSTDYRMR
DAGLB inh: blocks human DAGLB lipase activity | Q8NCG7 | HEK293T DAGLB membrane lysate, EnzChek fluorogenic substrate | inhibition, % at 5.17 µM | 340,000 tested, 0.059% active; in the data active = inhibition above about 34%
mABHD4 FP: ABHD4 (mouse) inhibition, primary FP screen; AID 720543; inhibition, % at 8.92 µM; purified mABHD4, FP-Rh probe fluorescence polarization; 370,000 tested, 0.54% active; Q8VD66;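 active = inhibition exceeding the mean over every tested compound plus 3 SD, cut at about 30% in these data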
Target sequence (Q8VD66 whole entry, looked up): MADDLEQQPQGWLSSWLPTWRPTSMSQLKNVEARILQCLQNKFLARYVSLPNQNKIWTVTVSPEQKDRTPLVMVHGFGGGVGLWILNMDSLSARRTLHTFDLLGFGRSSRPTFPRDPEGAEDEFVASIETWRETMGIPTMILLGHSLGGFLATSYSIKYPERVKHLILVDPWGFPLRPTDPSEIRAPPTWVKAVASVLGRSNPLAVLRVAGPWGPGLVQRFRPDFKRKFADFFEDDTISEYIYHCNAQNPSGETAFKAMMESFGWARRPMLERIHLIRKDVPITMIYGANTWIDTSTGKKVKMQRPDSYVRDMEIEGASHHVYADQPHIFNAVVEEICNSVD
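Test system: mABHD4 protein | Buffer or medium: HEPES pH 7.0 buffer, 150 mM NaCl, 0.01% Pluronic F-127 | Probe or stimulus: FP-Rh fluorescent activity-based probe, added after compound pre-incubation | Timing: Pre-incubation 45 min, probe exposure 60 min, at 25 °C | Technique: Fluorescence polarization, excitation 525 nm, emission 598 nm, BODIPY TMR filters | Repeats: Single well per compound (singlicate)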
HTRA1 inhibitor: HTRA1 (human) protease inhibition; Q92743; recombinant HTRA1, FP-rhodamine activity-based probe, fluorescence polarization; inhibition, % at 5.96 µM; 340,000 tested, 0.5% active; in the data active = inhibition above about 36%
LEDGF integ inh: blocks HIV-1 LEDGF/p75-dependent DNA integration; TR-FRET IN-LEDGF/p75 DNA integration, Eu/Cy5; inhibition, % at 3.7 µM; 370,000 tested, 0.64% active; AID 743269;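 active = inhibition above the screen-wide mean plus 3 SD, cut at about 13% in these data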;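 note: signal is the Cy5 over europium emission ratio at 671 and 618 nm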
rCAG binder-1: binds r(CAG) RNA repeats; 370,000 tested, 1.3% active; inhibition, % at 3 µM; r(CAG) RNA repeat, TO-PRO-1 dye displacement fluorescence; AID 651821;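 active = inhibition above the plate cutoff, the mean of all test compounds on that plate plus 3 SD, cut at about 35% in these data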;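 note: higher means more dye released from RNA so lower well fluorescence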
rCAG binder conf: r(CAG) RNA repeat binding, confirmation | shares compounds with rCAG binder-1 | TO-PRO-1 dye displacement fluorescence | inhibition, % at 3 µM | 4,300 tested, 70% active | AID 652065;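 active = inhibition above a per-plate cutoff, the mean inhibition of sample wells plus 3 SD, cut at about 35% in these data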;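 note: loss of TO-PRO-1 fluorescence as compound displaces dye from 1x1 AA loop RNA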
DNA CAG counter: disrupts DNA CAG TO-PRO-1 complex, flagging rCAG hits. shares compounds with rCAG binder-1. d(CAG) DNA oligo TO-PRO-1 dye displacement, fluorescence. inhibition, % at 3 µM. 4,300 tested, 94% active. AID 652068;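 active = inhibition above its plate's cutoff, the mean test-well inhibition plus 3 SD, cut at about 4.8% in these data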;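 note: hits displace the dye from DNA and so lower well fluorescence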
DNA CAG DR: disrupts DNA CAG TO-PRO-1 complex in dose response. shares compounds with rCAG binder-1. DNA CAG/GTC duplex TO-PRO-1 dye displacement fluorescence. IC50, µM. 250 tested, 20% active; in the data active = IC50 below about 10 µM
dCAG TOPRO ctr: DNA CAG dye complex inhibition, late stage dose response; 30 tested, 80% active; IC50, µM; d(CAG) DNA duplex TO-PRO-1 dye displacement, fluorescence; shares compounds with rCAG binder-1
rCAG binder-2: r(CAG) repeat RNA binding, TO-PRO-1 displacement; shares compounds with rCAG binder-1; r(CAG) RNA TO-PRO-1 dye displacement, fluorescence; IC50, µM; 30 tested, 100% active; AID 720651
PRMT1 inh conf: confirmation of human PRMT1 inhibitors. shares compounds with PRMT1 FP inh. recombinant His-PRMT1, activity-based probe fluorescence polarization. inhibition, % at 2.79 µM. 3,300 tested, 42% active. AID 687036;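 active = mean inhibition across replicates above the hit cutoff derived for the earlier primary screen, cut at about 22% in these data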
Large screens that a line does not name were inactive (follow-up assays come after a bar, where shown). In the library only some 3.2% were active in any assay of this set; here they are far more common. Unless noted, the rule behind the calls is not given here.

CCCOC(c1ccccc1)(c1ccccc1)C(Oc1nc(C)cc(C)n1)C(=O)O (configuration not stated)	none
Nc1c(C(=O)Nc2ccc(F)cc2)sc2nc(-c3ccco3)ccc12	PRMT1 FP inh 44, rCAG binder-1 35 | rCAG binder conf 55 | DNA CAG counter 26 | PRMT1 inh conf 30
O=C(Nc1ccc(S(=O)(=O)Nc2ncccn2)cc1)c1cccc(Br)c1	none
COc1cc(NC(=O)CSc2ncnc3sc4c(c23)CCCC4)c(C(=O)O)cc1OC	PRMT1 FP inh 32, rCAG binder-1 67 | rCAG binder conf 53 | DNA CAG counter 17 | PRMT1 inh conf inactive
Cc1ccc(C(=O)N2CCOCC2)cc1S(=O)(=O)N1CCOCC1	none
CCCN(CCC)S(=O)(=O)c1ccc(C(=O)NCc2n[nH]c(=S)n2-c2ccc(Cl)c(Cl)c2)cc1	PRMT1 FP inh 29, rCAG binder-1 35 | rCAG binder conf inactive | DNA CAG counter 7.0 | PRMT1 inh conf inactive
O=C(O)c1ccccc1NS(=O)(=O)c1cccc(-n2sc3ccccc3c2=O)c1	PRMT1 FP inh 94, rCAG binder-1 72 | rCAG binder conf 74 | DNA CAG counter 34 | DNA CAG DR 7.2 | PRMT1 inh conf 93
CCOc1ccc(C(=O)N2CCN(c3cccc(Cl)c3)CC2)cc1	none
O=C(Nc1cc(C(F)(F)F)ccc1N1CCOCC1)C1=NN(c2ccccc2)C(=O)CC1	none
S=c1[nH]nc(-c2ccco2)n1/N=C/c1cccc(Cl)c1Cl	PRMT1 FP inh 33, rCAG binder-1 57 | rCAG binder conf 48 | DNA CAG counter 15 | PRMT1 inh conf 33
Cc1ccc(CNC(=O)c2cccc3c2C(=O)c2ccc(N4CCCCC4)cc2S3(=O)=O)cc1	none
O=C(O)c1ccccc1C(=O)Nc1ccccc1	none
O=C(NC(Nc1ncc(S(=O)(=O)c2ccc([N+](=O)[O-])cc2)s1)(C(F)(F)F)C(F)(F)F)c1ccc(Cl)cc1	rCAG binder-1 45.6 | rCAG binder conf 51.5 | DNA CAG counter 13.9
CCCC(NC(=O)CCc1c(C)c2cc3c(-c4ccccc4)coc3cc2oc1=O)C(=O)O (configuration not stated)	rCAG binder-1 36.3 | rCAG binder conf 40.6 | DNA CAG counter 10.9
Nc1c(C(=O)Nc2ccc(Br)cc2)sc2nc(-c3ccco3)ccc12	PRMT1 FP inh 45, LEDGF integ inh 15, rCAG binder-1 51 | rCAG binder conf 37 | DNA CAG counter 20 | PRMT1 inh conf inactive
C[C@H]1CN([C@@H](C)CO)S(=O)(=O)c2ccc(Br)cc2O[C@@H]1CN(C)Cc1ccccc1	none
CCn1c2ccccc2c2cc(NC(=O)CSc3nnc(-c4ccccc4)n3Cc3ccco3)ccc21	PRMT1 FP inh 80, rCAG binder-1 35 (no result: DAGLB inh, HTRA1 inhibitor) | rCAG binder conf inactive | DNA CAG counter 15 | PRMT1 inh conf 65
Cc1cc(Br)cn2c(Cc3cccc(Cl)c3)c(-c3ccco3)nc12	PRMT1 FP inh 44, rCAG binder-1 42 (no result: DAGLB inh, HTRA1 inhibitor) | rCAG binder conf inactive | DNA CAG counter 5.2 | PRMT1 inh conf inactive
O=[N+]([O-])c1ccc(Cl)c2cccnc12	none
Cc1ccc(S(=O)(=O)Nc2ccc(-c3nc4ccc(C)cc4s3)cc2)cc1	rCAG binder-1 35 | rCAG binder conf inactive | DNA CAG counter 12
COc1cc(OC)c(S(=O)(=O)N2CCN(C(=O)c3ccccc3F)CC2)cc1NC(C)=O	none
CC1CCCCN1CC(=O)NC(c1ccccc1)c1ccccc1 (configuration not stated)	none
O=C(CSc1nc(-c2ccc(Cl)cc2)[nH]c(=O)n1)Nc1cccc(Cl)c1	PRMT1 FP inh 51, rCAG binder-1 57 (no result: DAGLB inh, HTRA1 inhibitor) | rCAG binder conf 66 | DNA CAG counter 30 | PRMT1 inh conf inactive
CC(OC(=O)CNC(=O)c1ccc(Cl)c(Cl)c1)C(=O)N1CCOCC1 (configuration not stated)	none
COc1cc(/C=N/n2c(-c3cc(-c4ccccc4)n[nH]3)n[nH]c2=S)ccc1OCc1ccccc1	PRMT1 FP inh 26, rCAG binder-1 58 (no result: DAGLB inh, HTRA1 inhibitor) | rCAG binder conf 55 | DNA CAG counter 26 | PRMT1 inh conf inactive
CC(C)c1ccc(C2c3[nH]c4ccccc4c3C[C@H]3C(=O)N(c4ccccc4C(=O)N4CCC[C@H]4C(=O)O)C(=O)N23)cc1 (some centres not stated)	rCAG binder-1 46.2 | rCAG binder conf 70.2 | DNA CAG counter 27.4 | DNA CAG DR inactive
COC(=O)c1ccc(NC(=O)CSCc2ccccc2C)cc1	none (no result: PRMT1 FP inh, mABHD4 FP, LEDGF integ inh, rCAG binder-1)
CC(C)CN1C2CCCC1CC(NC(=S)NCc1ccco1)C2 (configuration not stated)	none
COC(=O)C1=C(\O)CCCC/C=C\1C(=O)O	none
Cc1cc(C)c(CN2CCN(Cc3ccc(C)o3)C(CCO)C2)c(-n2cccn2)c1 (configuration not stated)	none
O=C(CCCN1C(=O)/C(=C/c2ccc3c(c2)OCO3)SC1=S)Nc1ccc(C(=O)O)cc1	none
CCOc1cc(/C=C(/NC(C)=O)C(=O)O)cc(Cl)c1OCc1ccc(Br)cc1	rCAG binder-1 43.4 | rCAG binder conf inactive | DNA CAG counter 6.7
CCc1ccc(NC(=O)C(C)Sc2nc(-c3ccco3)c(C#N)c(=O)[nH]2)cc1 (configuration not stated)	PRMT1 FP inh 26, rCAG binder-1 79 | rCAG binder conf 70 | DNA CAG counter 33 | DNA CAG DR 9.7 | dCAG TOPRO ctr 3.3 | rCAG binder-2 1.1 | PRMT1 inh conf 38
COc1ccc(-n2c(SCC(=O)Nc3ccc(Cl)cc3)nc(O)c(Cc3ccccc3)c2=O)cc1	PRMT1 FP inh 34, rCAG binder-1 62 | rCAG binder conf 54 | DNA CAG counter 20 | PRMT1 inh conf 32
CCN(CC(=O)Nc1cc(Cl)ccc1C)C(=O)c1ccc2c(=O)n3c(nc2c1)CCC3	none
O=C(NCc1cc2ccccc2[nH]1)c1ccccc1F	none
N#Cc1c(-c2ccco2)nc(SCC(=O)Nc2cccc(Cl)c2)[nH]c1=O	PRMT1 FP inh 46, rCAG binder-1 72 | rCAG binder conf 72 | DNA CAG counter 27 | DNA CAG DR inactive | PRMT1 inh conf inactive

Assay outcomes (PubChem)
